Measurements: paper PMC4207547 (Journal of Medicinal Chemistry, 2014)
Entries after “also recorded” stand apart in the source; their conditions may differ.

What was measured:
CXCR1 and CXCR2 = test: CXCL8-stimulated Ca2+ flux in hPMNs; assay type: cell-based, human; settings: 1 μM compound
Outline: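 Human PMNs isolated from blood by dextran sedimentation, Histopaque 1077 gradient and hypotonic red-cell lysis (>95% pure, >98% viable). Cells loaded with FLIPR Calcium 3 dye in Ca2+/Mg2+-free HBSS with 10 mM HEPES plus test compound or DMSO (1% final), 37 °C, 30 min. They were then pelleted and resuspended in HBSS with Ca2+/Mg2+, and compound was re-added at the same concentration. Fluorescence was read at 10^5 cells/well: 15 s basal, then agonist injected.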

C5a-induced Ca2+ flux = C5a-induced Ca2+ flux in hPMNs; assay type: cell-based, human; settings: for effect on C5a-induced Ca2+ flux, in words: hPMNs, concentrations up to 5 μM
Outline: (§1)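 Human PMNs were isolated from healthy donor blood by dextran sedimentation, Histopaque 1077 gradient and hypotonic red cell lysis (>95% pure, >98% viable). Cells were dye-loaded (FLIPR Calcium 3) in Ca/Mg-free HBSS with 10 mM HEPES plus test compound or 1% DMSO for 30 min at 37 °C. They were then resuspended in HBSS+ with compound re-added, at 10^5 cells/well. Agonist final: C5a 50 nM, fMLF 10 nM. Fluorescence (ex 485/em 525 nm) was read every 5 s for 240–500 s at room temperature, max–min as % of DMSO control.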

PAF-induced Ca2+ flux = PAF-induced Ca2+ flux in hPMNs; assay type: cell-based, human; settings: for effect on PAF-induced Ca2+ flux, in words: hPMNs, concentrations up to 5 μM
fMLF-induced Ca2+ flux = fMLF-induced Ca2+ flux in hPMNs; assay type: cell-based, human; settings: for effect on fMLF-induced Ca2+ flux, in words: hPMNs, concentrations up to 5 μM
Outline: as §1

CXCR2 [1] = target: T1, CXCR2 (Homo sapiens, UniProt P25025); test: Competition [125I]-CXCL8 binding assay, HEK293-hCXCR2 membranes; settings: up to 10 μM compound, 25 pM radioligand
T1 sequence (P25025 1-360): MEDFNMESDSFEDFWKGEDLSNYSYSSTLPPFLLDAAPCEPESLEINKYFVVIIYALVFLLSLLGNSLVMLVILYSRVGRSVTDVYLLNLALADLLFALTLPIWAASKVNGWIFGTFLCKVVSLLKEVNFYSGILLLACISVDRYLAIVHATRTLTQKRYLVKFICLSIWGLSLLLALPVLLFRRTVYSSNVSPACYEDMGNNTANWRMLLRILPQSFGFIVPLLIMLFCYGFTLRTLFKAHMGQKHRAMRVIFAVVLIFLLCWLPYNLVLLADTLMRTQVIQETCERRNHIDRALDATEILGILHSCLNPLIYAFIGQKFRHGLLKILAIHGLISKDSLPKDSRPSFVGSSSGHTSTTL

CXCR2 [2] = target: T1, CXCR2; test: CXCR2 cell surface expression by flow cytometry in HEK293 cells; assay type: cell-based; settings: 10 μM, 60 min exposure
Outline: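 Stable HEK293-CXCR2 cells were pretreated with 1% DMSO vehicle or test compound for 60 min; untransfected HEK293 served as negative isotype control. Cells were stained with PE-conjugated anti-human CXCR2 mouse monoclonal (1:100) at 4 °C for 60 min, washed, and fixed in 2% formaldehyde/PBS. PE signal was quantified by flow cytometry; data representative of three independent experiments.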

[3] = test system: CXCR2-mediated phosphorylation of ERK1/2; test: CXCL8-induced ERK1/2 phosphorylation in HEK293 cells expressing CXCR2; assay type: cell-based, human; settings: 10 μM compound, CXCL8 100 ng/mL, 0–30 min
Outline: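 G418-selected HEK293 pool stably expressing human CXCR2, 5 × 10^6 cells per 60 mm plate. […] Lysis was at 0, 5, 15 and 30 min in SDS/deoxycholate/Triton buffer with PMSF, aprotinin and leupeptin. Phospho-ERK1/2 and total ERK1/2 were detected by Western blot.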

male CD1 Swiss mice = test: Murine air-pouch model of inflammation; assay type: in vivo, mouse; settings: 0.2 mg/kg iv, 3 h before 2% carrageenan; vs positive control cohort, p < 0.01
Outline: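 Dorsal air pouch in 10–15-week-old male CD1 Swiss mice: 2 mL air sc, reinflated with 1.5 mL next day. Test compound (0.02 or 0.20 mg/kg) in PEG400:DMF:saline 20:20:80, or vehicle, was given iv by tail vein, n = 5 per cohort. After 3 h, 1 mL PBS or 2% carrageenan in PBS was injected into the pouch. Pouch fluid plus a 2 mL PBS wash was collected 4 h later; cells were counted by trypan blue on a hemocytometer. Student's t-test vs carrageenan/vehicle cohort.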

SMILES: O=C(Nc1ccc(F)cc1)c1ccc(SCc2ccccc2B(O)O)nc1 [Compound 7, 2-((5-(4-Fluorophenylcarbamoyl)pyridin-2-ylthio)methyl)phenylboronic acid]
- effect on CXCL8-stimulated Ca2+ flux, in words (CXCR1 and CXCR2): completely eliminate
- IC50 (C5a-induced Ca2+ flux; Homo sapiens, read-out: IC50, C5a-induced Ca2+ flux): > 5 µM
- effect on C5a-induced Ca2+ flux, in words (C5a-induced Ca2+ flux): failed to inhibit; also recorded: no inhibition
- effect on C5a-induced Ca2+ flux, in words (C5a-induced Ca2+ flux; listed as SX-517): no effect
- IC50 (PAF-induced Ca2+ flux; Homo sapiens, read-out: IC50, PAF-induced Ca2+ flux): > 5 µM
- effect on PAF-induced Ca2+ flux, in words (PAF-induced Ca2+ flux): failed to inhibit; also recorded: no inhibition
- effect on PAF-induced Ca2+ flux, in words (PAF-induced Ca2+ flux; listed as SX-517): no effect
- IC50 (fMLF-induced Ca2+ flux; Homo sapiens, read-out: IC50, fMLF-induced Ca2+ flux): > 5 µM
- effect on fMLF-induced Ca2+ flux, in words (fMLF-induced Ca2+ flux): failed to inhibit; also recorded: no inhibition
- effect on fMLF-induced Ca2+ flux, in words (fMLF-induced Ca2+ flux; listed as SX-517): no effect
- competition of [125I]-CXCL8 binding to CXCR2 membranes, in words (CXCR2 [1]): failed to compete
- competition of [125I]-CXCL8 binding to CXCR2 membranes, in words (CXCR2 [1]; listed as SX-517): unable to compete
- effect on cell surface expression of CXCR2, in words (CXCR2 [2]): did not significantly alter
- effect on CXCL8-induced ERK1/2 phosphorylation, in words [3]: completely blocked; also recorded: directly antagonized
- effect on CXCL8-induced ERK1/2 phosphorylation, in words ([3]; listed as SX-517): antagonized
- total cell count in inflammatory pouch infiltrate, in words (male CD1 Swiss mice): significant reduction; also recorded: significantly reduced
